In ChEMBL document CHEMBL1156772, “Synthesis, affinity profile and functional activity of potent chiral muscarinic antagonists with a pyrrolidinylfuran structure” (J Med Chem, 2010):

Tests used:
[1] = molecular target: Muscarinic acetylcholine receptor M3 (Cavia porcellus) (UniProt Q8VH26); experiment: Antagonist activity at muscarinic M3 receptor in guinea pig ileum assessed as effect on isotonic tension after 60 mins; type: functional, tissue-based
[2] = molecular target: T1, Muscarinic receptor 2 (Cavia porcellus) (UniProt Q8VH27); experiment: Antagonist activity at muscarinic M2 receptor in guinea pig left atrium assessed as effect on electrically-stimulated inotropic activity after 60 mins; type: functional, tissue-based; settings: Cardiac atrium
T1 sequence (whole entry): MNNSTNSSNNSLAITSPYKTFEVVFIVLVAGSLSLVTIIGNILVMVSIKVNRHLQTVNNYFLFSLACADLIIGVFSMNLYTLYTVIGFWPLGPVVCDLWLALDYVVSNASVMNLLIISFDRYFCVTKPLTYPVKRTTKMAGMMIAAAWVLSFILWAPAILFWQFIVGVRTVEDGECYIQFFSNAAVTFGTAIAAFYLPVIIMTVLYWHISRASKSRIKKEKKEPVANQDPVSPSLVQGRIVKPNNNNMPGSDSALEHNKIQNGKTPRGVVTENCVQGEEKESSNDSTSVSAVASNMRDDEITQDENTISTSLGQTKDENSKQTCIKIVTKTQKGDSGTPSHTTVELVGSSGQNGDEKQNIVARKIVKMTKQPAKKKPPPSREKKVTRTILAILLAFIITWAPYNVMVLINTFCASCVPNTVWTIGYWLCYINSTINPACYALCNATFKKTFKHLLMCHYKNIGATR

[3] = molecular target: T2, Muscarinic acetylcholine receptor M1 (Homo sapiens, UniProt P11229); experiment: Displacement of [3H]NMS from human cloned muscarinic M1 receptor expressed in CHO cells by scintillation counting; type: cell-based
T2 sequence (P11229 whole entry): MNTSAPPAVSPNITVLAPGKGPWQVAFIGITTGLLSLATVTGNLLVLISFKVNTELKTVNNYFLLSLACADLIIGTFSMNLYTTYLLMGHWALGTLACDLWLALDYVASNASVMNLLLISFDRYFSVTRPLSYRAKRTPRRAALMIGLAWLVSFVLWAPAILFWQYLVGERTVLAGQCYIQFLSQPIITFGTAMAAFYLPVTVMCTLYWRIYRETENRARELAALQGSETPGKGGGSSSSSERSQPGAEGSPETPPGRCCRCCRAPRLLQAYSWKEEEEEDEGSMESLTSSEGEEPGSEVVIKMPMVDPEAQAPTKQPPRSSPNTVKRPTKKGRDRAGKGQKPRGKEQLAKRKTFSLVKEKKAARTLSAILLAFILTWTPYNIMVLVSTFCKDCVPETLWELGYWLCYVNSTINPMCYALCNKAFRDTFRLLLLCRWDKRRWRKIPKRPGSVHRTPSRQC

[4] = Antagonist activity at muscarinic M1 receptor in New Zealand rabbit vas deferens assessed as effect on electrically-stimulated muscle contraction after 60 mins; type: functional, Oryctolagus cuniculus
[5] = molecular target: T3, Muscarinic acetylcholine receptor M2 (Homo sapiens, UniProt P08172); experiment: Displacement of [3H]NMS from human cloned muscarinic M2 receptor expressed in CHO cells by scintillation counting; type: cell-based
T3 sequence (P08172 whole entry): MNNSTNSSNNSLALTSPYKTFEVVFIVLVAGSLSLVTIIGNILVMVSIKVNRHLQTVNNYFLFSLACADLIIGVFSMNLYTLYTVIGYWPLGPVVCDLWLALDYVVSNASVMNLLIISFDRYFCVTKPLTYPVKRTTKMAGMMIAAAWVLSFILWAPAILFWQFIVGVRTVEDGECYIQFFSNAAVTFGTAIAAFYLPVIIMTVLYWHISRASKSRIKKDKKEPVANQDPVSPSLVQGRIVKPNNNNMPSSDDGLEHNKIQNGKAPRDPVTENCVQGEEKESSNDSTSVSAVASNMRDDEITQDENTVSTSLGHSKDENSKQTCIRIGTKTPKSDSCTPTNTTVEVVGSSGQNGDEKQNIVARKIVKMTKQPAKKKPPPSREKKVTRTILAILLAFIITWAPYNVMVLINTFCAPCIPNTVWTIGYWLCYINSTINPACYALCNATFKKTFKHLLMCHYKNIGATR
Method in brief: (§1)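 Equilibrium radioligand binding in CHO cells expressing the human muscarinic subtype, following the authors' earlier protocol.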

[6] = molecular target: Muscarinic acetylcholine receptor M3 (Homo sapiens, UniProt P20309); experiment: Displacement of [3H]NMS from human cloned muscarinic M3 receptor expressed in CHO cells by scintillation counting; type: cell-based
[7] = molecular target: T4, Muscarinic receptor 4 (Cavia porcellus) (UniProt Q8VH25); experiment: Antagonist activity at muscarinic M4 receptor in guinea pig lung strips assessed as effect on isotonic contraction after 60 mins; type: functional
T4 sequence (whole entry): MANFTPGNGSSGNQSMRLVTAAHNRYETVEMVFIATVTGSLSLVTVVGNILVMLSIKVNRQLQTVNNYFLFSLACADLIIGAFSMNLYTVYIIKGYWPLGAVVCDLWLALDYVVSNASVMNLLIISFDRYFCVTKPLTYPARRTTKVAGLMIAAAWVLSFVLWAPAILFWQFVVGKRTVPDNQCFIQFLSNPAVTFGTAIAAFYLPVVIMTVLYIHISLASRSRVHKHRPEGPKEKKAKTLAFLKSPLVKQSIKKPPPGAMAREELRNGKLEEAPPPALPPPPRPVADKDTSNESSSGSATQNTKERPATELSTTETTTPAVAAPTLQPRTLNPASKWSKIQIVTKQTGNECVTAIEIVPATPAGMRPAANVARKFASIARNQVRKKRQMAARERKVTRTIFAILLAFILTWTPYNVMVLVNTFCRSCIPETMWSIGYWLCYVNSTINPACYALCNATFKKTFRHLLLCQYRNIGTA

[8] = molecular target: T5, Muscarinic acetylcholine receptor M4 (Homo sapiens, UniProt P08173); experiment: Displacement of [3H]NMS from human cloned muscarinic M4 receptor expressed in CHO cells by scintillation counting; type: cell-based
T5 sequence (P08173 whole entry): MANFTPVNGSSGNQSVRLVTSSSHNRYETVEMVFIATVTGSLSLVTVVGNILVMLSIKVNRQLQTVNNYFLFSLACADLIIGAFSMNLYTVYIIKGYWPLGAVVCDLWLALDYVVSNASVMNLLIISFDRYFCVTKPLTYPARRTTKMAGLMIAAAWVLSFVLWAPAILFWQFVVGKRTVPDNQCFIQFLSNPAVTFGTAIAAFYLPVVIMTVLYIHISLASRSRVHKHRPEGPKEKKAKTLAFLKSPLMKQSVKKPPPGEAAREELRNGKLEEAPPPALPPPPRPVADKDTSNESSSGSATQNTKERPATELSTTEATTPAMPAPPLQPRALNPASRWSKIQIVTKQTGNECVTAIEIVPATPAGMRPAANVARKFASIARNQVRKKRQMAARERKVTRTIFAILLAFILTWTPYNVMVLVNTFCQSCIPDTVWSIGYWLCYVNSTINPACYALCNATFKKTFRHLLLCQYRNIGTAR

[9] = molecular target: T6, Muscarinic acetylcholine receptor M5 (Homo sapiens, UniProt P08912); experiment: Displacement of [3H]NMS from human cloned muscarinic M5 receptor expressed in CHO cells by scintillation counting; type: cell-based; method in brief: as §1
T6 sequence (P08912 whole entry): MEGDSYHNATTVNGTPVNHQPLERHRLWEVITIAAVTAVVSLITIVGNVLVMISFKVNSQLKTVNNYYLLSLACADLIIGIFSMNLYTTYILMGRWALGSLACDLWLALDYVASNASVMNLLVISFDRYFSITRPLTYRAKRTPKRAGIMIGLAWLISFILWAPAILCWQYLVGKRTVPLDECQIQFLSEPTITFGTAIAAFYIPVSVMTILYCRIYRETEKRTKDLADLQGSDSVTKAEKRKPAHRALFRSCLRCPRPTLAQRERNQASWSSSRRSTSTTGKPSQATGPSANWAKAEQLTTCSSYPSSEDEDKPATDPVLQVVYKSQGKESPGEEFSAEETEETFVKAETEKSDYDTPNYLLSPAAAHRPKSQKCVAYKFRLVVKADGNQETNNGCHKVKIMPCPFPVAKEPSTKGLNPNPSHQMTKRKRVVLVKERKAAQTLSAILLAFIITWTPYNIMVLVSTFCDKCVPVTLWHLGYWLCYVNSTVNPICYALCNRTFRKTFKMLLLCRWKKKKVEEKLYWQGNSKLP

Sequence of Muscarinic acetylcholine receptor M3 (P20309 whole entry): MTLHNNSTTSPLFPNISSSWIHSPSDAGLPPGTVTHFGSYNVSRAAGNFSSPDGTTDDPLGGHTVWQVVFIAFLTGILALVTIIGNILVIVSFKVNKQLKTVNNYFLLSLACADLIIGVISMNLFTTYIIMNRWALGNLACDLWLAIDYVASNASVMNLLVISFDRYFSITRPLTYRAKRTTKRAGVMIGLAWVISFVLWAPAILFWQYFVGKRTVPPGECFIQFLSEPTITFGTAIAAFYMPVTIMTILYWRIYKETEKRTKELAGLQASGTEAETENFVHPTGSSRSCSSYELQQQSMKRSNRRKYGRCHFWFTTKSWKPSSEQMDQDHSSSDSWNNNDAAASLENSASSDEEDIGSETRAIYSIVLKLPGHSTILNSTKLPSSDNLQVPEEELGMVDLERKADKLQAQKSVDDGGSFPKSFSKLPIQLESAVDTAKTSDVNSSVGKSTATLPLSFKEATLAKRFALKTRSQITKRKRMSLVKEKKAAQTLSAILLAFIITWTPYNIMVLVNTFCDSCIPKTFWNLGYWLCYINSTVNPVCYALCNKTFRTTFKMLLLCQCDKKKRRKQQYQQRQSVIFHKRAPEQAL
Sequence of Muscarinic acetylcholine receptor M3 (Cavia porcellus) (Q8VH26 1-587): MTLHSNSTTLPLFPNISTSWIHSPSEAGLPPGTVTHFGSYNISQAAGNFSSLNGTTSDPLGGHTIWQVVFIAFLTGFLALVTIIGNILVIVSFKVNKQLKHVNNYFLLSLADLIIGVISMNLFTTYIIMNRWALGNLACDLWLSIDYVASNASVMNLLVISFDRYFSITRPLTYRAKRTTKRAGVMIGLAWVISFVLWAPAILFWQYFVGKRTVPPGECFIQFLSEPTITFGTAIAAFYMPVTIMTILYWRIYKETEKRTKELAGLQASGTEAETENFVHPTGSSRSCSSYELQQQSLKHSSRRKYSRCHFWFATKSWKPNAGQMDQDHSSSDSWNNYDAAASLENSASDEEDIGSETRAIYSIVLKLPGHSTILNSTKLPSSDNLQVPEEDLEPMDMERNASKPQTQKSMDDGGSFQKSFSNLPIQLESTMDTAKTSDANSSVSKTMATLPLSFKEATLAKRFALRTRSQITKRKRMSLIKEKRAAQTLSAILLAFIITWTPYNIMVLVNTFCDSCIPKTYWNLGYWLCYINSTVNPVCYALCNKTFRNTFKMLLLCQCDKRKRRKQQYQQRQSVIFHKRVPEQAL

| SMILES | pKb [1] | pKb [2] | Ki [3] | pKb [4] | Ki [5] | Ki [6] | pKb [7] | Ki [8] | Ki [9] |
| --- | --- | --- | --- | --- | --- | --- | --- | --- | --- |
| C[N+]1(C)CCC[C@@H]1c1ccc([C@](O)(c2ccccc2)C2CCCCC2)o1.[I-] | 8.95 | 8.49 | 0.692 nM | 10.15 | 2.34 nM | 1.51 nM | 7.75 | 4.27 nM | 1.55 nM |
| CN1CCC[C@@H]1c1ccc([C@@](O)(c2ccccc2)C2CCCCC2)o1 | 6.77 | 6.23 | 191 nM | – | 363 nM | 324 nM | < 5 | 550 nM | 468 nM |
| C[N+]1(C)CCC[C@@H]1c1ccc([C@@](O)(c2ccccc2)C2CCCCC2)o1 | 6.95 | 6.85 | 47.9 nM | – | 87.1 nM | 155 nM | 6.33 | 372 nM | 229 nM |
| CN1CCC[C@H]1c1ccc([C@](O)(c2ccccc2)C2CCCCC2)o1 | 7.66 | 6.65 | 22.9 nM | – | 60.3 nM | 23.4 nM | 5.84 | 55 nM | 27.5 nM |
| C[N+]1(C)CCCC1c1ccc(C(O)(c2ccccc2)C2CCCCC2)o1 (mixture of isomers) | 8.35 | 7.88 | 2.09 nM | – | 10.2 nM | 7.24 nM | 5.9 | 15.5 nM | 11.5 nM |
| C[N+]1(C)CCCC1c1ccc(C(c2ccccc2)c2ccccc2)o1 (racemic) [listing 1 of 2 here] | 7.59 | 7.09 | – | – | – | – | < 5 | – | – |
| C[N+]1(C)CCCC1c1ccc(C(O)(c2ccccc2)c2ccccc2)o1 (racemic) [listing 1 of 2 here] | 7.6 | 7.08 | – | – | – | – | 6.2 | – | – |
| C[N+]1(C)CCCC1c1ccc(C(c2ccccc2)c2ccccc2)o1 (racemic) [listing 2 of 2 here] | – | – | 11.5 nM | – | 13.5 nM | 23.4 nM | – | 38 nM | 31.6 nM |
| CN1CCC[C@H]1c1ccc([C@@](O)(c2ccccc2)C2CCCCC2)o1 | 6.41 | 5.95 | 1230 nM | – | 3240 nM | 1660 nM | < 5 | 3090 nM | 1550 nM |
| C[N+]1(C)CCCC1c1ccc(C(c2ccccc2)c2ccccc2)o1.[I-] (mixture of isomers) | – | – | – | 7.91 | – | – | – | – | – |
| CN1CCC[C@@H]1c1ccc([C@](O)(c2ccccc2)C2CCCCC2)o1 | 8.76 | 7.91 | 1.23 nM | 9.58 | 4.57 nM | 1.66 nM | 5.92 | 3.98 nM | 3.31 nM |
| C[N+]1(C)CCCC1c1ccc(C(c2ccccc2)C2CCCCC2)o1 (mixture of isomers) | 7.88 | 6.21 | 6.61 nM | – | 17.4 nM | 8.91 nM | 5.69 | 19.5 nM | 15.5 nM |
| C[N+]1(C)CCC[C@H]1c1ccc([C@](O)(c2ccccc2)C2CCCCC2)o1 | 7.95 | 7.32 | 9.12 nM | – | 20 nM | 9.33 nM | 6.16 | 33.1 nM | 12 nM |
| C[N+]1(C)CCCC1c1ccc(C(O)(c2ccccc2)c2ccccc2)o1 (racemic) [listing 2 of 2 here] | – | – | 23.4 nM | – | 31.6 nM | 36.3 nM | – | 64.6 nM | 37.2 nM |
| C[N+]1(C)CCCC1c1ccc(C(O)(c2ccccc2)c2ccccc2)o1.[I-] (mixture of isomers) | – | – | – | 8.46 | – | – | – | – | – |
| CN1CCCC1c1ccc(C(O)(c2ccccc2)C2CCCCC2)o1 (mixture of isomers) | 7.8 | 6.98 | 1.23 nM | – | 6.76 nM | 7.76 nM | < 5 | 14.1 nM | 7.08 nM |
| C[N+]1(C)CCC[C@H]1c1ccc([C@@](O)(c2ccccc2)C2CCCCC2)o1 | 6.32 | 5.92 | 331 nM | – | 759 nM | 513 nM | < 5 | 2340 nM | 871 nM |
| CN1CCCC1c1ccc(C(c2ccccc2)c2ccccc2)o1 (centres undefined) | 6.81 | 6.52 | 42.7 nM | 6.64 | 64.6 nM | 85.1 nM | 5.19 | 158 nM | 105 nM |
| CN1CCCC1c1ccc(C(O)(c2ccccc2)c2ccccc2)o1 (racemic) | 6.65 | 6.92 | 35.5 nM | 6.91 | 29.5 nM | 95.5 nM | < 5 | 105 nM | 97.7 nM |
| CN1CCCC1c1ccc(C(c2ccccc2)C2CCCCC2)o1 (mixture of isomers) | 7.05 | 5.36 | 13.5 nM | – | 141 nM | 33.9 nM | < 5 | 77.6 nM | 55 nM |
